ChEMBL document CHEMBL5058577, “EUbOPEN Chemogenomics Library 2 (Multiplex)” (2022)

System: Fibroblast
Experiment: Multiplex assay against human fibroblast
Type: toxicity, cell-based
In short: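 Values for tubulin, mitochondrial-mass and membrane-permeability phenotypes are per cents of cells with healthy nuclei. These cells were identified by CellPathfinder machine-learning gating of live cells that had been stained at seeding with Hoechst33342, BioTracker Green Microtubule Cytoskeleton Dye, MitoTracker Red and Annexin V Alexa Fluor 680 and imaged on a CQ1 microscope at 37°C and 5% CO2 after compound addition. The gating first set Hoechst high-intensity objects apart from normal cells, then split normal cells into healthy, pyknosed or fragmented nuclei, and pyknosed cells into mitotic or apoptotic.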

[1] = 12 h, 1 µM, compound concentration 1 uM, replicate 1
[2] = 12 h, 1 µM, compound concentration 1 uM, replicate 2
[3] = 12 h, 10 µM, compound concentration 10 uM, replicate 1
[4] = 12 h, 10 µM, compound concentration 10 uM, replicate 2
[5] = 24 h, 1 µM, compound concentration 1 uM, replicate 1
[6] = 24 h, 1 µM, compound concentration 1 uM, replicate 2
[7] = 24 h, 10 µM, compound concentration 10 uM, replicate 1
[8] = 24 h, 10 µM, compound concentration 10 uM, replicate 2
[9] = 48 h, 1 µM, compound concentration 1 uM, replicate 1
[10] = 48 h, 1 µM, compound concentration 1 uM, replicate 2
[11] = 48 h, 10 µM, compound concentration 10 uM, replicate 1
[12] = 48 h, 10 µM, compound concentration 10 uM, replicate 2

CCCCC[C@H](O)/C=C/[C@H]1[C@H](O)CC(=O)[C@@H]1CCCCCCC(=O)O [ALPROSTADIL]
Population Apoptotic (%) [1]: 61%
Population Fragmented Nuclei (%) [1]: 16%
Population Healthy Nuclei (%) [1]: 71%
Population Hoechst High Intensity Objects (%) [1]: 0%
Population Membrane Permeable-Phenotype (%) [1]: 0%
Population Mitochondria Different-Phenotype (%) [1]: 1%
Population Mitotic Cells (%) [1]: 38%
Population Normal (%) [1]: 99%
Population Pyknosed Nuclei (%) [1]: 12%
Population Tubulin-Different-Phenotype (%) [1]: 12%
Total Cell Count [1]: 150
Population Apoptotic (%) [2]: 43%
Population Fragmented Nuclei (%) [2]: 23%
Population Healthy Nuclei (%) [2]: 57%
Population Hoechst High Intensity Objects (%) [2]: 4%
Population Membrane Permeable-Phenotype (%) [2]: 10%
Population Mitochondria Different-Phenotype (%) [2]: 2%
Population Mitotic Cells (%) [2]: 56%
Population Normal (%) [2]: 95%
Population Pyknosed Nuclei (%) [2]: 18%
Population Tubulin-Different-Phenotype (%) [2]: 38%
Total Cell Count [2]: 169
Population Apoptotic (%) [3]: 36%
Population Fragmented Nuclei (%) [3]: 7%
Population Healthy Nuclei (%) [3]: 75%
Population Hoechst High Intensity Objects (%) [3]: 5%
Population Membrane Permeable-Phenotype (%) [3]: 2%
Population Mitochondria Different-Phenotype (%) [3]: 4%
Population Mitotic Cells (%) [3]: 63%
Population Normal (%) [3]: 94%
Population Pyknosed Nuclei (%) [3]: 17%
Population Tubulin-Different-Phenotype (%) [3]: 26%
Total Cell Count [3]: 136
Population Apoptotic (%) [4]: 34%
Population Fragmented Nuclei (%) [4]: 25%
Population Healthy Nuclei (%) [4]: 43%
Population Hoechst High Intensity Objects (%) [4]: 16%
Population Membrane Permeable-Phenotype (%) [4]: 11%
Population Mitochondria Different-Phenotype (%) [4]: 1%
Population Mitotic Cells (%) [4]: 65%
Population Normal (%) [4]: 83%
Population Pyknosed Nuclei (%) [4]: 31%
Population Tubulin-Different-Phenotype (%) [4]: 45%
Total Cell Count [4]: 146
Population Apoptotic (%) [5]: 25%
Population Fragmented Nuclei (%) [5]: 15%
Population Healthy Nuclei (%) [5]: 73%
Population Hoechst High Intensity Objects (%) [5]: 0%
Population Membrane Permeable-Phenotype (%) [5]: 0%
Population Mitochondria Different-Phenotype (%) [5]: 1%
Population Mitotic Cells (%) [5]: 75%
Population Normal (%) [5]: 99%
Population Pyknosed Nuclei (%) [5]: 10%
Population Tubulin-Different-Phenotype (%) [5]: 15%
Total Cell Count [5]: 147
Population Apoptotic (%) [6]: 43%
Population Fragmented Nuclei (%) [6]: 22%
Population Healthy Nuclei (%) [6]: 53%
Population Hoechst High Intensity Objects (%) [6]: 2%
Population Membrane Permeable-Phenotype (%) [6]: 8%
Population Mitochondria Different-Phenotype (%) [6]: 8%
Population Mitotic Cells (%) [6]: 56%
Population Normal (%) [6]: 97%
Population Pyknosed Nuclei (%) [6]: 24%
Population Tubulin-Different-Phenotype (%) [6]: 40%
Total Cell Count [6]: 165
Population Apoptotic (%) [7]: 63%
Population Fragmented Nuclei (%) [7]: 14%
Population Healthy Nuclei (%) [7]: 69%
Population Hoechst High Intensity Objects (%) [7]: 2%
Population Membrane Permeable-Phenotype (%) [7]: 0%
Population Mitochondria Different-Phenotype (%) [7]: 2%
Population Mitotic Cells (%) [7]: 36%
Population Normal (%) [7]: 97%
Population Pyknosed Nuclei (%) [7]: 15%
Population Tubulin-Different-Phenotype (%) [7]: 19%
Total Cell Count [7]: 147
Population Apoptotic (%) [8]: 30%
Population Fragmented Nuclei (%) [8]: 27%
Population Healthy Nuclei (%) [8]: 45%
Population Hoechst High Intensity Objects (%) [8]: 13%
Population Membrane Permeable-Phenotype (%) [8]: 16%
Population Mitochondria Different-Phenotype (%) [8]: 3%
Population Mitotic Cells (%) [8]: 69%
Population Normal (%) [8]: 86%
Population Pyknosed Nuclei (%) [8]: 26%
Population Tubulin-Different-Phenotype (%) [8]: 59%
Total Cell Count [8]: 157
Population Apoptotic (%) [9]: 32%
Population Fragmented Nuclei (%) [9]: 18%
Population Healthy Nuclei (%) [9]: 62%
Population Hoechst High Intensity Objects (%) [9]: 1%
Population Membrane Permeable-Phenotype (%) [9]: 1%
Population Mitochondria Different-Phenotype (%) [9]: 4%
Population Mitotic Cells (%) [9]: 67%
Population Normal (%) [9]: 98%
Population Pyknosed Nuclei (%) [9]: 18%
Population Tubulin-Different-Phenotype (%) [9]: 30%
Total Cell Count [9]: 152
Population Apoptotic (%) [10]: 55%
Population Fragmented Nuclei (%) [10]: 26%
Population Healthy Nuclei (%) [10]: 51%
Population Hoechst High Intensity Objects (%) [10]: 3%
Population Membrane Permeable-Phenotype (%) [10]: 6%
Population Mitochondria Different-Phenotype (%) [10]: 8%
Population Mitotic Cells (%) [10]: 44%
Population Normal (%) [10]: 96%
Population Pyknosed Nuclei (%) [10]: 21%
Population Tubulin-Different-Phenotype (%) [10]: 44%
Total Cell Count [10]: 162
Population Apoptotic (%) [11]: 62%
Population Fragmented Nuclei (%) [11]: 11%
Population Healthy Nuclei (%) [11]: 62%
Population Hoechst High Intensity Objects (%) [11]: 2%
Population Membrane Permeable-Phenotype (%) [11]: 1%
Population Mitochondria Different-Phenotype (%) [11]: 7%
Population Mitotic Cells (%) [11]: 37%
Population Normal (%) [11]: 97%
Population Pyknosed Nuclei (%) [11]: 26%
Population Tubulin-Different-Phenotype (%) [11]: 34%
Total Cell Count [11]: 144
Population Apoptotic (%) [12]: 48%
Population Fragmented Nuclei (%) [12]: 33%
Population Healthy Nuclei (%) [12]: 44%
Population Hoechst High Intensity Objects (%) [12]: 16%
Population Membrane Permeable-Phenotype (%) [12]: 13%
Population Mitotic Cells (%) [12]: 51%
Population Normal (%) [12]: 83%
Population Pyknosed Nuclei (%) [12]: 22%
Population Tubulin-Different-Phenotype (%) [12]: 60%

COC(c1ccccc1)(c1ccccc1)[C@H](Oc1nc(C)cc(C)n1)C(=O)O [AMBRISENTAN]
Population Apoptotic (%) [1]: 68%
Population Fragmented Nuclei (%) [1]: 13%
Population Healthy Nuclei (%) [1]: 66%
Population Hoechst High Intensity Objects (%) [1]: 1%
Population Membrane Permeable-Phenotype (%) [1]: 0%
Population Mitochondria Different-Phenotype (%) [1]: 4%
Population Mitotic Cells (%) [1]: 31%
Population Normal (%) [1]: 98%
Population Pyknosed Nuclei (%) [1]: 19%
Population Tubulin-Different-Phenotype (%) [1]: 29%
Total Cell Count [1]: 97
Population Apoptotic (%) [2]: 30%
Population Fragmented Nuclei (%) [2]: 18%
Population Healthy Nuclei (%) [2]: 56%
Population Hoechst High Intensity Objects (%) [2]: 4%
Population Membrane Permeable-Phenotype (%) [2]: 1%
Population Mitochondria Different-Phenotype (%) [2]: 6%
Population Mitotic Cells (%) [2]: 69%
Population Normal (%) [2]: 95%
Population Pyknosed Nuclei (%) [2]: 25%
Population Tubulin-Different-Phenotype (%) [2]: 37%
Total Cell Count [2]: 163
Population Apoptotic (%) [3]: 56%
Population Fragmented Nuclei (%) [3]: 8%
Population Healthy Nuclei (%) [3]: 70%
Population Hoechst High Intensity Objects (%) [3]: 5%
Population Membrane Permeable-Phenotype (%) [3]: 0%
Population Mitochondria Different-Phenotype (%) [3]: 11%
Population Mitotic Cells (%) [3]: 43%
Population Normal (%) [3]: 94%
Population Pyknosed Nuclei (%) [3]: 21%
Population Tubulin-Different-Phenotype (%) [3]: 25%
Total Cell Count [3]: 145
Population Apoptotic (%) [4]: 33%
Population Fragmented Nuclei (%) [4]: 39%
Population Healthy Nuclei (%) [4]: 25%
Population Hoechst High Intensity Objects (%) [4]: 4%
Population Membrane Permeable-Phenotype (%) [4]: 5%
Population Mitochondria Different-Phenotype (%) [4]: 0%
Population Mitotic Cells (%) [4]: 66%
Population Normal (%) [4]: 95%
Population Pyknosed Nuclei (%) [4]: 34%
Population Tubulin-Different-Phenotype (%) [4]: 35%
Total Cell Count [4]: 82
Population Apoptotic (%) [5]: 62%
Population Fragmented Nuclei (%) [5]: 15%
Population Healthy Nuclei (%) [5]: 67%
Population Hoechst High Intensity Objects (%) [5]: 2%
Population Membrane Permeable-Phenotype (%) [5]: 0%
Population Mitochondria Different-Phenotype (%) [5]: 4%
Population Mitotic Cells (%) [5]: 37%
Population Normal (%) [5]: 97%
Population Pyknosed Nuclei (%) [5]: 17%
Population Tubulin-Different-Phenotype (%) [5]: 38%
Total Cell Count [5]: 95
Population Apoptotic (%) [6]: 34%
Population Fragmented Nuclei (%) [6]: 14%
Population Healthy Nuclei (%) [6]: 62%
Population Hoechst High Intensity Objects (%) [6]: 5%
Population Membrane Permeable-Phenotype (%) [6]: 3%
Population Mitochondria Different-Phenotype (%) [6]: 3%
Population Mitotic Cells (%) [6]: 65%
Population Normal (%) [6]: 94%
Population Pyknosed Nuclei (%) [6]: 23%
Total Cell Count [6]: 158
Population Apoptotic (%) [7]: 69%
Population Fragmented Nuclei (%) [7]: 12%
Population Healthy Nuclei (%) [7]: 68%
Population Hoechst High Intensity Objects (%) [7]: 7%
Population Membrane Permeable-Phenotype (%) [7]: 0%
Population Mitochondria Different-Phenotype (%) [7]: 11%
Population Mitotic Cells (%) [7]: 30%
Population Normal (%) [7]: 92%
Population Pyknosed Nuclei (%) [7]: 18%
Population Tubulin-Different-Phenotype (%) [7]: 29%
Total Cell Count [7]: 149
Population Apoptotic (%) [8]: 27%
Population Fragmented Nuclei (%) [8]: 46%
Population Healthy Nuclei (%) [8]: 27%
Population Hoechst High Intensity Objects (%) [8]: 5%
Population Membrane Permeable-Phenotype (%) [8]: 5%
Population Mitochondria Different-Phenotype (%) [8]: 10%
Population Mitotic Cells (%) [8]: 72%
Population Normal (%) [8]: 94%
Population Pyknosed Nuclei (%) [8]: 26%
Population Tubulin-Different-Phenotype (%) [8]: 36%
Total Cell Count [8]: 73
Population Apoptotic (%) [9]: 60%
Population Fragmented Nuclei (%) [9]: 19%
Population Healthy Nuclei (%) [9]: 64%
Population Hoechst High Intensity Objects (%) [9]: 4%
Population Membrane Permeable-Phenotype (%) [9]: 1%
Population Mitochondria Different-Phenotype (%) [9]: 5%
Population Mitotic Cells (%) [9]: 40%
Population Normal (%) [9]: 95%
Population Pyknosed Nuclei (%) [9]: 16%
Population Tubulin-Different-Phenotype (%) [9]: 28%
Total Cell Count [9]: 93
Population Apoptotic (%) [10]: 61%
Population Fragmented Nuclei (%) [10]: 24%
Population Healthy Nuclei (%) [10]: 54%
Population Hoechst High Intensity Objects (%) [10]: 0%
Population Membrane Permeable-Phenotype (%) [10]: 4%
Population Mitochondria Different-Phenotype (%) [10]: 10%
Population Mitotic Cells (%) [10]: 38%
Population Normal (%) [10]: 99%
Population Pyknosed Nuclei (%) [10]: 20%
Population Tubulin-Different-Phenotype (%) [10]: 42%
Total Cell Count [10]: 154
Population Apoptotic (%) [11]: 61%
Population Fragmented Nuclei (%) [11]: 14%
Population Healthy Nuclei (%) [11]: 71%
Population Hoechst High Intensity Objects (%) [11]: 7%
Population Membrane Permeable-Phenotype (%) [11]: 1%
Population Mitochondria Different-Phenotype (%) [11]: 10%
Population Mitotic Cells (%) [11]: 38%
Population Normal (%) [11]: 92%
Population Pyknosed Nuclei (%) [11]: 13%
Population Tubulin-Different-Phenotype (%) [11]: 34%
Total Cell Count [11]: 145
Population Apoptotic (%) [12]: 71%
Population Fragmented Nuclei (%) [12]: 50%
Population Healthy Nuclei (%) [12]: 31%
Population Hoechst High Intensity Objects (%) [12]: 3%
Population Membrane Permeable-Phenotype (%) [12]: 0%
Population Mitochondria Different-Phenotype (%) [12]: 0%
Population Mitotic Cells (%) [12]: 28%
Population Normal (%) [12]: 96%
Population Pyknosed Nuclei (%) [12]: 18%
Population Tubulin-Different-Phenotype (%) [12]: 62%
Total Cell Count [12]: 79
